From ChEMBL document CHEMBL1136736, “In vitro and in vivo antitumor properties of tetrakis((trishydroxy- methyl)phosphine)gold(I) chloride” (J Med Chem, 2003)

How the values were obtained:
Format in all cases: functional, cell-based
LNCaP [1] = test: Growth inhibition of LNCaP cell line at 0.54 nM derived from prostate cancer; conditions: Homo sapiens
Method in brief: (§1)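 Tumor cells were exposed to the compound added as a methanol solution and cultured in a 5% CO2 incubator for 7 days (4 days for some table entries). Cells were counted, and percent growth inhibition = (mean control count − mean treated count)/mean control count × 100.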

LNCaP [2] = test: Growth inhibition of LNCaP cell line at 2.74 nM derived from prostate cancer; conditions: Homo sapiens; method in brief: as §1
AGS [3] = test: Growth inhibition of AGS cell line at 2.74 nM derived from human gastric carcinoma; conditions: Stomach; method in brief: as §1
AGS [4] = test: Growth inhibition of AGS cell line at 0.54 nM derived from human gastric carcinoma; conditions: Stomach; method in brief: as §1
HCT-15 [5] = test: Growth inhibition of HCT-15 cell line at 2.74 nM derived from human colon carcinoma; method in brief: as §1
AGS [6] = test: Growth inhibition of AGS cell line at 13.72 nM derived from human gastric carcinoma; conditions: Stomach; method in brief: as §1
LNCaP [7] = test: Growth inhibition of LNCaP cell line at 13.72 nM derived from prostate cancer; conditions: Homo sapiens; method in brief: as §1
PC-3 = test: Growth inhibition of PC-3 cell line at 13.72 nM derived from prostate cancer; conditions: Homo sapiens; method in brief: as §1
HCT-15 [8] = test: Growth inhibition of HCT-15 cell line at 13.72 nM derived from human colon carcinoma; method in brief: as §1
HCT-15 [9] = test: Growth inhibition of HCT-15 cell line at 0.54 nM derived from human colon carcinoma; method in brief: as §1

Substance “TETRAKIS((TRISHYDROXYMETHYL) PHOSPHINE)GOLD(I) CHLORIDE” has an inhibition (LNCaP [1]) of 47.4%, an inhibition (LNCaP [2]) of 59.2% and an inhibition (AGS [3]) of 17.4%. It also gave an inhibition (AGS [4]) of 10.2%, an inhibition (HCT-15 [5]) of 58.3% and an inhibition (AGS [6]) of 59.5%. It also gave an inhibition (LNCaP [7]) of 83.9%, an inhibition (PC-3) of 27% and an inhibition (HCT-15 [8]) of 87.5%. It also gave an inhibition (HCT-15 [9]) of 22.5%.
